Source: ChEMBL document CHEMBL2346644, “Anti-HBV active constituents from Piper longum” (Bioorg Med Chem Lett, 2013)

Assays:
Hepatitis B virus [1] = experiment: Antiviral activity against Hepatitis B virus-infected human HepG2(2.2.15) cells assessed as inhibition of HBeAg secretion; format: functional, organism-based
Outline: (§1)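 Secretion of HBsAg and HBeAg by the HBV-producing Hep G2.2.15 line was measured after compound treatment. IC50 is the concentration giving 50% inhibition of antigen secretion. Lamivudine (3TC) served as the positive control. Values are the mean of two independent experiments.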

Hepatitis B virus [2] = experiment: Antiviral activity against Hepatitis B virus-infected human HepG2(2.2.15) cells assessed as inhibition of HBsAg secretion; format: functional, organism-based; outline: as §1
[3] = Cytotoxicity against human HepG2(2.2.15) cells; format: cell-based
Outline: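 The CC50, the concentration causing 50% cytotoxicity, was determined in Hep G2.2.15 cells. Values are the mean of two independent experiments.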

[4] = Selectivity index, ratio of CC50 for human HepG2(2.2.15) cells to IC50 for Hepatitis B virus-infected human HepG2(2.2.15) cells assessed as inhibition of HBeAg secretion; format: functional
Outline: (§2)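 SI was calculated as CC50/IC50 from Hep G2.2.15 cytotoxicity and from inhibition of HBeAg or HBsAg secretion. The underlying values are means of two independent experiments.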

[5] = Selectivity index, ratio of CC50 for human HepG2(2.2.15) cells to IC50 for Hepatitis B virus-infected human HepG2(2.2.15) cells assessed as inhibition of HBsAg secretion; format: functional; outline: as §2

Row | IC50 (Hepatitis B virus [1]) [µM] | IC50 (Hepatitis B virus [2]) [µM] | Compound | CC50 [3] [µM] | Ratio CC50/IC50 [4] | Ratio CC50/IC50 [5]
1 | > 2700 | 2700 | COc1cc(CC/C=C/C(=O)N2CCCCC2)ccc1O | > 2700 |  | 
2 | 1070 | 580 | CCCCCCCCCCCCCCC/C=C/C=C/C(=O)NCC(C)C | 1580 | 1.5 | 2.7
3 | > 1220 | > 1220 | O=C1NCC[C@H](O)[C@H]1O | > 1220 |  | 
4 | 160 | 130 | O=C(/C=C/CCCC[C@H](O)[C@H](O)c1ccc2c(c1)OCO2)N1CCCCC1 (relative stereo) | 320 | 2 | 2.5
5 | 110 | 110 | O=C(/C=C/CCCC[C@@H](O)[C@H](O)c1ccc2c(c1)OCO2)N1CCCCC1 (relative stereo) | 210 | 1.9 | 1.9
6 | > 14000 | > 14000 | O=C1C=CCCN1 [5,6-DIHYDRO-2(1H)-PYRIDINONE] | 9900 |  | 
7 | > 3750 | > 3750 | CC(CC(=O)O)(CC(=O)O)OC[C@H]1O[C@@H](OC/C=C/c2ccccc2)[C@H](O)[C@@H](O)[C@@H]1O [LONGUMOSIDE B] | > 3750 |  | 
8 | 140 | 150 | O=C(/C=C/C=C/c1ccc2c(c1)OCO2)N1CCCCC1 [PIPERINE] | 2350 | 16.8 | 15.7
9 | > 4510 | > 4510 | CC(C)CNC(=O)/C=C/C=C/c1ccc2c(c1)OCO2 [PIPERLONGUMININE] | 320 |  | 

Row | Compound | IC50 (Hepatitis B virus [1]) [µM] | IC50 (Hepatitis B virus [2]) [µM] | CC50 [3] [µM] | Ratio CC50/IC50 [4] | Ratio CC50/IC50 [5]
10 | CC(C)CNC(=O)/C=C/C=C/CCCCCC/C=C/c1ccc2c(c1)OCO2 [GUINEENSINE] | < 50 | < 50 | 150 | >3 | >3
11 | Nc1ccn([C@@H]2CS[C@H](CO)O2)c(=O)n1 [LAMIVUDINE] | 30400 | 28800 |  | 1 | 1.1
